Test [1] is described as follows: Displacement of [3H]-SCH-23390 from dopamine D1 like receptor in pig striatal homogenates after 30 mins by scintillation counting. It counts as tissue-based, Sus scrofa. A general note: Loss of bound radioactivity is the signal in a displacement assay; it reports binding, not function.
For the next test, the species on record is Sus scrofa. The test can be described thus: Selectivity ratio of Ki for dopamine D2 like receptor in pig striatal homogenates to Ki for dopamine D1 like receptor in pig striatal homogenates. The test is classed as tissue-based. The essentials:
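Porcine striatal homogenate in 50 mM HEPES, 4 mM MgCl2, pH 7.4. […] D2-like sites labelled with 0.2–0.4 nM [3H]N-methylspiperone plus 50 nM ketanserin to block 5-HT2A. Nonspecific binding with 5 µM (+)-butaclamol. 30 min at 37 °C, filtration, scintillation counting. Ki by Cheng-Prusoff from IC50. At least three experiments.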

Test [2] in a line: Displacement of [3H]-N-methylspiperone from dopamine D2 like receptor in pig striatal homogenates after 30 mins by scintillation counting. The test is classed as tissue-based, Sus scrofa.
Test [3] addresses T1, D(3) dopamine receptor (Homo sapiens, UniProt P35462). Description: Agonist activity at dopamine D3 receptor in human U2OS-D3 cells assessed as EA-tagged beta-arrestin translocation after 1.5 hrs by luminescence based beta-galactosidase assay relative to dopamine. The test is classed as functional, cell-based.
The target in another test is D(1A) dopamine receptor (Homo sapiens, UniProt P21728). Description: Displacement of [3H]-SCH-23390 from human dopamine D1 receptor expressed in HEK293 cells after 30 mins by scintillation counting. The test is classed as cell-based.
D(1A) dopamine receptor, sequence (P21728 whole entry): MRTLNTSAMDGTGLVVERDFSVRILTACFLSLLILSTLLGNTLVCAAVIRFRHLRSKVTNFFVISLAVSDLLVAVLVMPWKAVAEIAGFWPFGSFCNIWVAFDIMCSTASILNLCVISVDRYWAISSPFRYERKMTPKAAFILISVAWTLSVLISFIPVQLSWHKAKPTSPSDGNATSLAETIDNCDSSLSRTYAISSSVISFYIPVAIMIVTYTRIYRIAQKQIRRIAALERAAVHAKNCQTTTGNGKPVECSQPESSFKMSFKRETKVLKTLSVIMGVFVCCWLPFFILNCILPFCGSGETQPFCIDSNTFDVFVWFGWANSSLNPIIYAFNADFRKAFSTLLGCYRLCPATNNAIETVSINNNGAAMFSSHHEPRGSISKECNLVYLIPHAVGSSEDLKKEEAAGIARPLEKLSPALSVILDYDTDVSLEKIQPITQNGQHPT
The species entered for test [4] is Homo sapiens. Description: Selectivity ratio of Ki for human dopamine D3 receptor to Ki for human dopamine D1 receptor. The essentials: (§1)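 Membranes from HEK293 cells transiently expressing human receptors: D1 at ~2840 fmol/mg, D2Long at ~2500 fmol/mg, D3 at ~1980 fmol/mg. Buffer 50 mM Tris, 4 mM MgCl2, pH 7.4. […] 5 µM (+)-butaclamol for nonspecific binding. 30 min at 37 °C, filtration, scintillation.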

The species named for test [5] is Homo sapiens. The test can be described thus: Selectivity ratio of Ki for human dopamine D3 receptor to Ki for human dopamine D2long receptor. An outline of the steps: as §1
The target in another test is D(2) dopamine receptor (Homo sapiens, UniProt P14416). Description: Displacement of [3H]-N-methylspiperone from human dopamine D2long receptor expressed in HEK293 cells after 30 mins by scintillation counting. It counts as cell-based.
D(2) dopamine receptor, sequence (P14416 whole entry): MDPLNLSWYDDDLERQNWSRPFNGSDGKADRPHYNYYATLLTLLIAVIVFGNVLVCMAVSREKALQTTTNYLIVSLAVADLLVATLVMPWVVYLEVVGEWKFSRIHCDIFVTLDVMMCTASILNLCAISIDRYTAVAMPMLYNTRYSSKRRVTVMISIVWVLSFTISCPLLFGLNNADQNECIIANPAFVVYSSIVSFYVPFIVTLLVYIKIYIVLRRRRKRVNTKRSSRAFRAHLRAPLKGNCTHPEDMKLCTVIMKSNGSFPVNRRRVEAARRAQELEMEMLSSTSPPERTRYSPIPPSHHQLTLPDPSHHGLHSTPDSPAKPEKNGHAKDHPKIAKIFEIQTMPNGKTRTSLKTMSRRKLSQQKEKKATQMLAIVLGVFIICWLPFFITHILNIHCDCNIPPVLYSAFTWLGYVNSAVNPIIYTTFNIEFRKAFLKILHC
Test [6] concerns the target T1, D(3) dopamine receptor. Description: Displacement of [3H]-N-methylspiperone from human dopamine D3 receptor expressed in HEK293 cells after 30 mins by scintillation counting. The test is classed as cell-based.

Molecules are shown by their SMILES.

One may read the Ki as the equilibrium dissociation constant of an inhibitor or competing ligand from its target. One may read the Emax as the maximal effect, on the per cent scale that the assay sets.

T1 sequence (P35462 whole entry): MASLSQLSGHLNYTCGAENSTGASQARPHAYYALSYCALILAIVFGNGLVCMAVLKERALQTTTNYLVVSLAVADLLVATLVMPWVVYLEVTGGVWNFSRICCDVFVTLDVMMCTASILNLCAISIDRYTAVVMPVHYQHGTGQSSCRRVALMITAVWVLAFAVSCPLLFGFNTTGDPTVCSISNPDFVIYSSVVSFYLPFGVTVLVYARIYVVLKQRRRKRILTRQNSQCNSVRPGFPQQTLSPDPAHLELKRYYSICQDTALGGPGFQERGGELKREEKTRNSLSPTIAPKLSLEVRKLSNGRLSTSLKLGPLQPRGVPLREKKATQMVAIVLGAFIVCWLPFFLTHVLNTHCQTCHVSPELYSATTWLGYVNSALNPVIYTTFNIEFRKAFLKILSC

As to `Oc1cc2c(cc1O)[C@H]1C[C@@H](c3ccc(C(F)(F)F)cc3)CN[C@@H]1CC2` (racemic), the Ki came to 2370 nM in test [1] and 150 nM in [2]. In the test listed under Sus scrofa, the Ratio Ki was 16.

For `Oc1cc2c(cc1O)[C@H]1C[C@@H](c3ccccc3)CN[C@@H]1CC2` (racemic), the Ki in test [1] is 930 nM; in [2] it was 30 nM. The Ratio Ki in the test listed under Sus scrofa was found to be 31.

In turn, `Oc1cc2c(cc1O)[C@H]1c3ccccc3CN[C@@H]1CC2` (relative stereo) [DIHYDREXIDINE] had a Ki in [2] of 200 nM.

As for `CCCN1C[C@H](c2ccc(O)cc2)C[C@@H]2c3cc(O)c(O)cc3CC[C@H]21` (relative stereo), the Emax at D(3) dopamine receptor [3] was found to be 103%. The Ki amounted to 921 nM on D(1A) dopamine receptor, 630 nM in [1] and 10 nM in test [2]. Also, the figures for the Ratio Ki in the test listed under Homo sapiens [4], in the test listed under Sus scrofa and in the test listed under Homo sapiens [5] were 840, 61 and 145, respectively.

Regarding `Cc1ccc([C@H]2CN[C@@H]3CCc4cc(O)c(O)cc4[C@H]3C2)cc1` (racemic), the Ki in test [1] was found to be 810 nM; in [2], 56 nM. Further, in the test filed under Sus scrofa, the Ratio Ki stood at 14.

On to `Oc1ccc([C@H]2CN[C@@H]3CCc4cc(O)c(O)cc4[C@H]3C2)cc1` (racemic), for which the Ki on D(2) dopamine receptor is 490 nM; on D(3) dopamine receptor [6] it was 50 nM; on D(1A) dopamine receptor, 550 nM; in [1] it was 490 nM; in test [2], 14 nM. Also, the results for the Ratio Ki in the test filed under Sus scrofa and in the test listed under Homo sapiens [5] were 34 and 10, respectively.

Regarding `CN1CCc2cc(Cl)c(O)cc2[C@@H](c2ccccc2)C1.O=C(O)/C(O)=C(/O)C(=O)O`, the Ki in [1] amounted to 0.31 nM.

Regarding `Oc1ccc2c(c1O)C[C@@H](c1ccccc1)[C@@H]1CCNC[C@@H]21`, the Ki at D(3) dopamine receptor [6] was 210 nM; at D(1A) dopamine receptor, 47 nM; in test [1], 8.2 nM; in [2], 180 nM.

On to `Oc1cccc([C@H]2CN[C@@H]3CCc4cc(O)c(O)cc4[C@H]3C2)c1` (racemic), for which the Ki in test [1] came out at 580 nM; in test [2] it was 29 nM. Further, in the test listed under Sus scrofa, the Ratio Ki stood at 20.
